The target in one assay is human TRPM3-3 (Homo sapiens, UniProt Q9HCF6). It counts as cell-based. The following applies: 100 μmol/L Dic applied during sustained response; Nif 30 μmol/L.
Assay [1] has as its system human TRPM3s (TRPM3_1325, TRPM3-3, TRPM3-9). Put plainly: Whole-cell patch clamp in HEK-TRPM3s cells. It counts as cell-based. (In patch-clamp work, channel activity is measured electrically.)
The subject of the next assay is human TRPM3-S. Put plainly: Whole-cell patch clamp, constitutive spontaneous currents in HEK-TRPM3-S cells. The following applies: 10 and 30 μmol/L Dic; absence of PregS. It counts as cell-based.
The subject of assay [2] is wild-type control HEK293 cells. Put plainly: Whole-cell patch clamp in wild-type control HEK293 cells. The class given is cell-based, human. The following applies: 10 and 30 μmol/L Dic; cells without TRPM3s. In short, it runs like this: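 Untransfected HEK293 cells, whole-cell mode, 2.5–5 MΩ electrodes, 25 ± 1°C. Pipette (mmol/L): Cs-aspartate 110, CsCl 30, MgCl2 1, HEPES 10, EGTA 1, Na2ATP 2, pH 7.2. HEPES-buffered bath at pH 7.4 with 2.2 CaCl2. Ramps from −110 to +90 mV (400 msec) every 10 sec from −10 mV holding. Junction potential corrected, leak uncorrected. Test compound at 10 and 30 μmol/L.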

For another assay, the target named is TRPM2 (Homo sapiens, UniProt O94759). Kind of assay: Ca2+ measurement in HEK293 cells transfected with TRPM2. The class given is cell-based.
Chain of TRPM2 (O94759 whole entry): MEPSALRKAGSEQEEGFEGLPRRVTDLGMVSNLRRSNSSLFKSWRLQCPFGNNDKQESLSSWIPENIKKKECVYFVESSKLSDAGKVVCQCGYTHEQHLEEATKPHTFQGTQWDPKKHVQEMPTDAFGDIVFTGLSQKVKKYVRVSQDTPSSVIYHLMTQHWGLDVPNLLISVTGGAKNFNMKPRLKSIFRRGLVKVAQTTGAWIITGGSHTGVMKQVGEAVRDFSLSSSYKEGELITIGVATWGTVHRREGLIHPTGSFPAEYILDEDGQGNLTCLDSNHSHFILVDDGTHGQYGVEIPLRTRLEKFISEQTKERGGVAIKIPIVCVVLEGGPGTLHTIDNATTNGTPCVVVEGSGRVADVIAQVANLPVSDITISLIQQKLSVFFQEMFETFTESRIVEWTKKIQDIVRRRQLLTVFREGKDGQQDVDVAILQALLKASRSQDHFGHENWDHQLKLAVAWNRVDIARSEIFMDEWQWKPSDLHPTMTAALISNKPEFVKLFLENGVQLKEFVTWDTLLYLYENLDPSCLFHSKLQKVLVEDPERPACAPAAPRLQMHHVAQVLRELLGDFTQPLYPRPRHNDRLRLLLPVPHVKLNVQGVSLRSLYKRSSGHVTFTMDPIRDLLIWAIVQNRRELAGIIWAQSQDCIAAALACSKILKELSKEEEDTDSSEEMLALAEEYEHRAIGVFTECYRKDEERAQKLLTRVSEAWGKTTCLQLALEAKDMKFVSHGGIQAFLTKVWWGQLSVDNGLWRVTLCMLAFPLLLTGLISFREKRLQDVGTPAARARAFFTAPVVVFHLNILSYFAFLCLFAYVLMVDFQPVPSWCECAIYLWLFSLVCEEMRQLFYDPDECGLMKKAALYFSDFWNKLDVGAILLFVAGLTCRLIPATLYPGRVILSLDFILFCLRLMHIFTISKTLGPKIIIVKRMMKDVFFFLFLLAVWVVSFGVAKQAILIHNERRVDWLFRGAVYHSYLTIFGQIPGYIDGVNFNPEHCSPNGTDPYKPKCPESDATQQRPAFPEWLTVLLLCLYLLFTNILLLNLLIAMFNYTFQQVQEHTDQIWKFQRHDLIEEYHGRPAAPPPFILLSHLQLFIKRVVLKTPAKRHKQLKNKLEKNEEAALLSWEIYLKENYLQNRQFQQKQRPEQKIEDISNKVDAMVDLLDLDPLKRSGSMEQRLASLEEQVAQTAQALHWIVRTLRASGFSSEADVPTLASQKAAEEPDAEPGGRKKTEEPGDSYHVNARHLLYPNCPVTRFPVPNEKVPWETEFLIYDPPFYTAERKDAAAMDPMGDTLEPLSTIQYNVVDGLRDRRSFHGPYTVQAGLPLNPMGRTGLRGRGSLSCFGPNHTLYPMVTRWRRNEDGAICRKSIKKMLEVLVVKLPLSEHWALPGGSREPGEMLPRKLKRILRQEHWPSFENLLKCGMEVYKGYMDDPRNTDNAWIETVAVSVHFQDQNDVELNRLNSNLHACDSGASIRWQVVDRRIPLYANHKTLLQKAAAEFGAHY
For the next assay, the system named is TRPM8. Put plainly: Ca2+ measurement in HEK293 cells transfected with TRPM8. It counts as cell-based, human. The following applies: 100 μmol/L Dic; Men 100 μmol/L.
A further assay addresses TRPV4 (Homo sapiens, UniProt Q9HBA0). Kind of assay: Ca2+ measurement in HEK293 cells transfected with TRPV4. It counts as cell-based.
Another assay concerns the target human TRPM3 isoforms (Homo sapiens, UniProt Q9HCF6). It counts as cell-based. The following applies: concentration-dependent.
A further assay has as its system human COX-1 / COX-2. The following applies: times potent for COX-1; ref Jett et al. 1999; cited from earlier work.
The next assay deals with TRPC6-like channel. The following applies: 500 μmol/L; without affecting channel conductance; ref Ilatovskaya et al. 2011; cited from earlier work.
The test system of a further assay is TRPC5. The following applies: read-out: IC50 for TRPC5; ref Jiang et al. 2012; cited from earlier work.
A further assay relates to guinea pig ileum. The following applies: ref Fujimoto et al. 2006; cited from earlier work.
For the next assay, the system named is mouse. The following applies: ref Tajino et al. 2007; cited from earlier work.
For the next assay, the system named is mouse TRPM3α2 (mTRPM3α2). The following applies: read-out: IC50 against mTRPM3α2; ref Klose et al. 2011; cited from earlier work.
For assay [3], the target named is endogenous TRPM3 in nIMR-32 cells (Homo sapiens, UniProt Q9HCF6). Put plainly: Ca2+ measurement in differentiated neuronal IMR-32. The following applies: 30 μmol/L; some nIMR-32 cells, not non-neuronal IMR-32 cells. The class given is cell-based.
Chain of endogenous TRPM3 in nIMR-32 cells (Q9HCF6 whole entry): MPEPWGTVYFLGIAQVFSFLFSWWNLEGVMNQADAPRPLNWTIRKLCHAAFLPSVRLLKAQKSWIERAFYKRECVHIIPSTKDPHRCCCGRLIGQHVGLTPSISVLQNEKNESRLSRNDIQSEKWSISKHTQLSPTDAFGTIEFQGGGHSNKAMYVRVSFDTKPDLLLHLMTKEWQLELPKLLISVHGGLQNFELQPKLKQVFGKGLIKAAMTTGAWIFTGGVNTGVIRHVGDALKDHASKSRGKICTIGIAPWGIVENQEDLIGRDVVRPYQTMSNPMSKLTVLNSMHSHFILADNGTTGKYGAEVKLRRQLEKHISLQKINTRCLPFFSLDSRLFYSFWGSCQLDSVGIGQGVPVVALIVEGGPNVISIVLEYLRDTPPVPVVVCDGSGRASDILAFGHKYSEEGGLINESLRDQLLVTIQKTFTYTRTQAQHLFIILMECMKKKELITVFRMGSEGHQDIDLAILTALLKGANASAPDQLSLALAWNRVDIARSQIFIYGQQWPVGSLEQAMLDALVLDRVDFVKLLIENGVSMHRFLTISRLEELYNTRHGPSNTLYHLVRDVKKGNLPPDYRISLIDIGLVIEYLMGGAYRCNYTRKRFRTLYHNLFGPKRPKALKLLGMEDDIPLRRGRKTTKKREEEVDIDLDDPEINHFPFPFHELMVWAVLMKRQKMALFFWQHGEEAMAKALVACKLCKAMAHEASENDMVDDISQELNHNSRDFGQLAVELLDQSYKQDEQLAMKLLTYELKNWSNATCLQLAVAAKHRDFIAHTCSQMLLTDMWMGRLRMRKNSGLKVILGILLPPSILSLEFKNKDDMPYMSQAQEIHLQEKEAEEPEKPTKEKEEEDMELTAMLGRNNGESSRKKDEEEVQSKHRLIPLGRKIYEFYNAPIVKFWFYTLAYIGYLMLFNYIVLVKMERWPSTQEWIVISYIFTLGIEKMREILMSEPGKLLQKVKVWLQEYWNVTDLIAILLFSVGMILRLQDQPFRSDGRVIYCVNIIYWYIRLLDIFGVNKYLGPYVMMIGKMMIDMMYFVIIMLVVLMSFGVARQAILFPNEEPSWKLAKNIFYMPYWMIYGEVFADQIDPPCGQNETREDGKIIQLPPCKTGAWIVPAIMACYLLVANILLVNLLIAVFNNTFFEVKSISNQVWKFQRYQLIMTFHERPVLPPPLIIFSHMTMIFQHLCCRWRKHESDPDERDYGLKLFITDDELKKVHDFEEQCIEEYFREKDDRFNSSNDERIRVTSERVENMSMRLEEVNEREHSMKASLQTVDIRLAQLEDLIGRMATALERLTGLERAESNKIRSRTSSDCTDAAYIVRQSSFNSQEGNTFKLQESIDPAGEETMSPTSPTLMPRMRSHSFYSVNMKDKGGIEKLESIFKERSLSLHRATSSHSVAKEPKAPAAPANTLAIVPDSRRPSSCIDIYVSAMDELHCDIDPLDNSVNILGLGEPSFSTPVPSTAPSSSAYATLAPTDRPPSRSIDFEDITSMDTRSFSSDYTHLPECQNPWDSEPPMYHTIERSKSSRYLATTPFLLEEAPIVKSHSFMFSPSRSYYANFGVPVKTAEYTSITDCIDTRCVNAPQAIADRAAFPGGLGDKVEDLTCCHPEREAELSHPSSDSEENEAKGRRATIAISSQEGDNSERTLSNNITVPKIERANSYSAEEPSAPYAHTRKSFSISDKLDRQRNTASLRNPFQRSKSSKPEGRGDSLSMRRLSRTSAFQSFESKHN

One may read the IC50 as the point on the concentration scale where inhibition reaches its midpoint.

“Also recorded” adds a separate entry of the source. Bounds are passed on as bounds.

Chain of human TRPM3 isoforms (Q9HCF6 whole entry, canonical isoform): as the sequence (Q9HCF6 whole entry) above
Chain of TRPV4 (Q9HBA0 whole entry, canonical isoform): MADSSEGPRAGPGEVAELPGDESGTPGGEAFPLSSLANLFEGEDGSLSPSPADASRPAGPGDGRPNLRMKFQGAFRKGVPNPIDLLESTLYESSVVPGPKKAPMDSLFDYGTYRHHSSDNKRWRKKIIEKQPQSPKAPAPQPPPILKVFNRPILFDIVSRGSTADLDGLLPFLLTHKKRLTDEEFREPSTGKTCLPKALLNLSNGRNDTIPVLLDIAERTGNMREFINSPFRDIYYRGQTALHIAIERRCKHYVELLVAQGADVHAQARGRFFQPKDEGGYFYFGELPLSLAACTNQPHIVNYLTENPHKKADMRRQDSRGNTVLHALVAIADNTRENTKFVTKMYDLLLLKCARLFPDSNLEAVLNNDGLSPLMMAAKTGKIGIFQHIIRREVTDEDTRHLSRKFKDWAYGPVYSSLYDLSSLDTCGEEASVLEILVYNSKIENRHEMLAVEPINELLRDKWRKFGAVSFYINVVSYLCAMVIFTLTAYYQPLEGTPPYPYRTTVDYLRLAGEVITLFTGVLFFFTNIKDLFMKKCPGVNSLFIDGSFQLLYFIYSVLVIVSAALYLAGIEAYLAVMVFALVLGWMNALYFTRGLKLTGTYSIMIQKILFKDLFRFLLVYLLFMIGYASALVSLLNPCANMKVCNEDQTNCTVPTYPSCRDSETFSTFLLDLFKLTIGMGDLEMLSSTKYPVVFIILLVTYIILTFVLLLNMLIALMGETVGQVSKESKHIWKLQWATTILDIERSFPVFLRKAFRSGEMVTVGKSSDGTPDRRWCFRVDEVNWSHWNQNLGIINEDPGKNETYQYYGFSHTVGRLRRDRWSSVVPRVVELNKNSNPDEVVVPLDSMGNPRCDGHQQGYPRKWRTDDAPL

`O=C(O)Cc1ccccc1Nc1c(Cl)cccc1Cl` [Dic, diclofenac]: on human TRPM3-3, the “Nif-evoked sustained Ca2+ response versus PregS response” value was “clearly resistant”. Also, the “reversibility of current inhibition after withdrawal” value in assay [1] (10 and 30 μmol/L Dic, 30 μmol/L PregS) is “immediately reversed”. Further, the “effect on PregS-evoked inward and outward currents” value in [1] (10 and 30 μmol/L Dic, 30 μmol/L PregS, whole-cell) was “inhibited”. Moreover, the “voltage dependence of inhibition” value in assay [1] (comparison between -80 mV and +80 mV) is “voltage‐independent”. The “effect on constitutive spontaneously active TRPM3-S currents” value in the assay on human TRPM3-S is given as “substantially inhibited; also recorded: significantly inhibited”. Also, in [2], the “effect on small basal currents evoked by ramp voltage commands” value is listed as “did not affect”. In addition, the IC50 is greater than 100 µM on TRPM2, greater than 100 µM against TRPV4 and 170 µM with TRPC5. Besides, the “effect on H2O2-induced Ca2+ response” value on TRPM2 (100 μmol/L Dic, H2O2 1 mmol/L) is on record as “failed to inhibit”. For the same compound, in the assay with TRPM8, the “effect on Men-induced Ca2+ response” value was “failed to inhibit; also recorded: resistant”. Further, the “effect on GSK-induced Ca2+ response” value at TRPV4 (100 μmol/L Dic, GSK 3 nmol/L) is reported as “failed to inhibit”. Also, the “effect on Nif-induced TRPM3-dependent Ca2+ responses” value on human TRPM3 isoforms (30 μmol/L Nif) was “significantly inhibited”. Moreover, in the assay with human COX-1 / COX-2, the “preference to inhibit COX-1 than COX-2” value was 1.6 times. Further, in the assay with TRPC6-like channel, the “effect on TRPC6-like channel activity” value is reported as “decreased”. For the same compound, the “effect on capsaicin-induced ileum relaxation” value in the assay with guinea pig ileum was “no effects”. For the same compound, the “effect on Men-evoked hyperthermia” value in the assay with mouse is “no effects”.

`COc1ccc2c(c1)c(CC(=O)O)c(C)n2C(=O)c1ccc(Cl)cc1` [Ind, indomethacin]: the “preference to inhibit COX-1 than COX-2” value in the assay with human COX-1 / COX-2 was 25 times.

As to `COC(=O)C1=C(C)NC(C)=C(C(=O)OC)C1c1ccccc1[N+](=O)[O-]` [Nif, nifedipine], on human TRPM3 isoforms, the “agonist effect on intracellular Ca2+ concentration” value is listed as “induced Ca^2+ response”.

For `Cc1cccc(Nc2ccccc2C(=O)O)c1C` [mefenamic acid], in the assay with mouse TRPM3α2 (mTRPM3α2), the IC50 was 6.6 µM.

For the compound pregnenolone sulfate [PregS], in assay [3], the “agonist Ca2+ response in nIMR-32 cells” value is listed as “evoked a Ca^2+ response”. At human TRPM3 isoforms, the “agonist effect on intracellular Ca2+ concentration” value was “induced elevation”.

The values are drawn from publication PMC4876142 (Pharmacology Research & Perspectives, 2016).
